In ChEMBL document CHEMBL3351467, “Ligand-free Pd-catalyzed C-N cross-coupling/cyclization strategy: an unprecedented access to 1-thienyl pyrroloquinoxalines for the new approach towards apoptosis” (Eur J Med Chem, 2014):
Calls of active or inactive are those of the source. The calls are words filed in the database; no cut-off is given here.

How the values were obtained:
[1] = species on record: Danio rerio; assay: Toxicity in Zebrafish embryo assessed as induction of changes in fins region at 3000 uM; assay type: organism-based; settings: in vivo
Outline: (§1)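 Embryos at 1 dpf were dechorionated with 0.5 mg/ml pronase E and washed in E3. They were exposed in groups of 6 to compound serially diluted in E3 (final 0.1% DMSO) at 28.5 °C until 5 dpf. Embryos were then washed, anesthetized with 0.008% tricaine, and scored blinded for morphology of body shape, somites, notochord, tail, intestine, fins, brain, jaws, heart, liver and swim bladder.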

[2] = species on record: Danio rerio; assay: Toxicity in Zebrafish embryo assessed as induction of changes in brain region at 3000 uM; assay type: organism-based; settings: in vivo
Outline: (§2)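 Zebrafish embryos collected at 1 dpf, staged, dechorionated with 0.5 mg/ml pronase E and washed in E3 medium. Compound serially diluted in E3 with 0.1% DMSO final. Six embryos per well, exposed at 28.5 °C until 5 dpf, then washed, anaesthetised with 0.008% tricaine and scored for morphology (body shape, somites, notochord, tail, intestine, fins, brain, jaws, heart, liver, swim bladder). Blinded; phenobarbital 3 mM positive control.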

[3] = species on record: Danio rerio; assay: Toxicity in Zebrafish embryo assessed as induction of changes in tail region at 3000 uM; assay type: organism-based; settings: in vivo; outline: as §1
[4] = species on record: Danio rerio; assay: Toxicity in Zebrafish embryo assessed as induction of changes in upper jaw region at 3000 uM; assay type: organism-based; settings: in vivo; outline: as §1
[5] = species on record: Danio rerio; assay: Toxicity in Zebrafish embryo assessed as induction of changes in heart region at 3000 uM; assay type: organism-based; settings: in vivo; outline: as §1
[6] = species on record: Danio rerio; assay: Toxicity in Zebrafish embryo assessed as induction of changes in somites at 3000 uM; assay type: organism-based; settings: in vivo; outline: as §1
[7] = species on record: Danio rerio; assay: Toxicity in Zebrafish embryo assessed as induction of changes in intestine region at 3000 uM; assay type: organism-based; settings: in vivo; outline: as §1
[8] = species on record: Danio rerio; assay: Toxicity in Zebrafish embryo assessed as induction of changes in lower jaw region at 3000 uM; assay type: organism-based; settings: in vivo; outline: as §1
[9] = species on record: Danio rerio; assay: Toxicity in Zebrafish embryo assessed as induction of changes in swim bladder region at 3000 uM; assay type: organism-based; settings: in vivo; outline: as §1
[10] = species on record: Danio rerio; assay: Toxicity in Zebrafish embryo assessed as induction of changes in body shape at 3000 uM; assay type: organism-based; settings: in vivo; outline: as §1
[11] = species on record: Danio rerio; assay: Toxicity in Zebrafish embryo assessed as induction of changes in liver region at 3000 uM; assay type: organism-based; settings: in vivo; outline: as §1
[12] = species on record: Danio rerio; assay: Toxicity in Zebrafish embryo assessed as induction of changes in notochords at 3000 uM; assay type: organism-based, Notochord; settings: in vivo; outline: as §1
[13] = species on record: Danio rerio; assay: Teratogenicity in Zebrafish embryo assessed as induction of morphological deformities at swim bladder at 1 uM incubated at 28.5 degC until 5 days post fertilization; assay type: toxicity, organism-based; settings: in vivo, 120 h
Outline: (§3)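 Embryos at 1 dpf dechorionated with 0.5 mg/ml pronase E and washed in E3. Exposed 6 per well to compound serially diluted in E3 with a final 0.1% DMSO, at 28.5 °C until 5 dpf. Embryos then washed, anaesthetised with 0.008% tricaine and scored blind for body shape, somites, notochord, tail, intestine, fins, brain, jaws, heart, liver and swim bladder. Phenobarbital (3 mM) served as positive control.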

[14] = species on record: Danio rerio; assay: Toxicity in Zebrafish embryo assessed as induction of changes in fins region at 1 uM; assay type: organism-based; settings: in vivo; outline: as §3
[15] = species on record: Danio rerio; assay: Toxicity in Zebrafish embryo assessed as induction of changes in body shape at 1 uM; assay type: organism-based; settings: in vivo; outline: as §3
[16] = target: 3',5'-cyclic-AMP phosphodiesterase 4B (Homo sapiens) (UniProt Q07343); assay: Inhibition of recombinant His-tagged PDE4B1 (unknown origin) expressed in Sf9 cells at 30 uM pre-incubated for 15 mins before cAMP substrate addition by luminescence assay
Outline: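 PDE4B1 purified in house (10 ng) pre-incubated 15 min with compound or DMSO vehicle. cAMP substrate ([…]) added for 1 h, then reaction stopped and detection reagent applied 10 min in the dark. Luminescence (RLU) read. % inhibition = (RLU vehicle − RLU inhibitor)/RLU vehicle × 100.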

[17] = Therapeutic index, ratio of NOAEL in Zebrafish embryos to apoptotic EC50 in Zebrafish embryos; assay type: organism-based, Danio rerio; settings: read-out: TI
[18] = species on record: Danio rerio; assay: Toxicity in Zebrafish embryo assessed as induction of changes in lower jaw region at 1 uM; assay type: organism-based; settings: in vivo; outline: as §3
[19] = species on record: Danio rerio; assay: Toxicity in Zebrafish embryo assessed as induction of changes in intestine region at 1 uM; assay type: organism-based; settings: in vivo; outline: as §3
[20] = species on record: Danio rerio; assay: Teratogenicity in Zebrafish embryo assessed as induction of morphological deformities at lower jaw at 1 uM incubated at 28.5 degC until 5 days post fertilization; assay type: organism-based; settings: in vivo, 120 h; outline: as §3
[21] = species on record: Danio rerio; assay: Toxicity in Zebrafish embryo assessed as induction of changes in upper jaw region at 1 uM; assay type: organism-based; settings: in vivo; outline: as §3
[22] = species on record: Danio rerio; assay: Teratogenicity in Zebrafish embryo at 10 to 30 uM incubated at 28.5 degC until 5 days post fertilization; assay type: ADME, organism-based; settings: in vivo, 120 h; outline: as §3
[23] = species on record: Danio rerio; assay: Induction of cell death in Zebrafish embryo at 10 to 30 uM incubated for 24 to 48 hrs by acridine orange based fluorescence microscopy; assay type: functional, organism-based
Outline: (§4)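 Embryos dechorionated by hand at 24 hpf, 6 per well in two sets, in 0.1% DMSO. Compound added from serially diluted working stocks, kept at 28 °C for 24 h and 48 h. Washed three times in E3, stained 30 min with acridine orange ([…]) in E3, rinsed twice, then examined for apoptosis.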

[24] = species on record: Danio rerio; assay: Hepatotoxicity in Zebrafish embryo at 1 uM incubated at 28 degC until 7 days post fertilization; assay type: organism-based; settings: in vivo, 168 h
Outline: (§5)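 Larvae at 4 dpf exposed in 24-well plates, 6 per well in 0.1% DMSO, to final 1, 3, 10 and 30 concentrations, incubated at 28 °C until 7 dpf. Washed in E3 and anaesthetised with tricaine. Images scored for liver size, liver degeneration and yolk sac retention as percentages. Amiodarone served as positive control.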

[25] = Teratogenicity in Zebrafish embryo assessed as live embryo level at 3 uM incubated at 28.5 degC until 5 days post fertilization; assay type: ADME, organism-based, Danio rerio; settings: zebrafish embryos, read-out: Activity; outline: as §2
[26] = species on record: Danio rerio; assay: Hepatotoxicity in Zebrafish embryo at 3 uM incubated at 28 degC until 7 days post fertilization; assay type: organism-based; settings: in vivo, 168 h; outline: as §5
[27] = species on record: Danio rerio; assay: Toxicity in Zebrafish embryo assessed as induction of changes in tail region at 1 uM; assay type: organism-based; settings: in vivo; outline: as §3
[28] = species on record: Danio rerio; assay: Teratogenicity in Zebrafish embryo assessed as induction of morphological deformities at 3 uM incubated at 28.5 degC until 5 days post fertilization; assay type: organism-based; settings: in vivo, 120 h; outline: as §3
[29] = species on record: Danio rerio; assay: Toxicity in Zebrafish embryo assessed as induction of changes in brain region at 1 uM; assay type: organism-based; settings: in vivo; outline: as §3
[30] = species on record: Danio rerio; assay: Toxicity in Zebrafish embryo assessed as induction of changes in swim bladder region at 1 uM; assay type: organism-based; settings: in vivo; outline: as §3
[31] = species on record: Danio rerio; assay: Teratogenicity in Zebrafish embryo assessed as live embryo level at 1 uM incubated at 28.5 degC until 5 days post fertilization; assay type: ADME, organism-based; settings: in vivo, 120 h; outline: as §3
[32] = species on record: Danio rerio; assay: Teratogenicity in Zebrafish embryo incubated at 28.5 degC until 5 days post fertilization; assay type: ADME, organism-based; settings: in vivo, 120 h; outline: as §3
[33] = species on record: Danio rerio; assay: Toxicity in Zebrafish embryo at 1 to 30 uM; assay type: organism-based; settings: in vivo; outline: as §3
[34] = species on record: Danio rerio; assay: Induction of apoptosis in Zebrafish embryo incubated for 24 to 48 hrs by acridine orange based fluorescence microscopy; assay type: functional, organism-based; outline: as §4
[35] = species on record: Danio rerio; assay: Toxicity in Zebrafish embryo assessed as induction of changes in somites at 1 uM; assay type: organism-based; settings: in vivo; outline: as §3
[36] = species on record: Danio rerio; assay: Toxicity in Zebrafish embryo assessed as induction of changes in notochords at 1 uM; assay type: organism-based, Notochord; settings: in vivo; outline: as §3
[37] = species on record: Danio rerio; assay: Toxicity in Zebrafish embryo assessed as induction of changes in liver region at 1 uM; assay type: organism-based; settings: in vivo; outline: as §3
[38] = species on record: Danio rerio; assay: Induction of apoptosis in Zebrafish embryo up to 3 uM incubated for 24 to 48 hrs by acridine orange based fluorescence microscopy; assay type: functional, organism-based; outline: as §4
[39] = species on record: Danio rerio; assay: Hepatotoxicity in Zebrafish embryo assessed as induction of embryo mortality at 10 to 30 uM incubated at 28 degC until 7 days post fertilization; assay type: organism-based; settings: in vivo, 168 h
Outline: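 Zebrafish embryos at 4 dpf, six per well in 0.1% DMSO, exposed to final compound concentrations of 1, 3, 10 and 30 at 28 °C until 7 dpf. Embryos then washed in E3 medium, anaesthetised with tricaine and imaged; liver size, liver degeneration and yolk sac retention quantified as percentages. Amiodarone served as positive control; evaluation blinded.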

[40] = species on record: Danio rerio; assay: Toxicity in Zebrafish embryo assessed as induction of changes in heart region at 1 uM; assay type: organism-based; settings: in vivo; outline: as §3

3',5'-cyclic-AMP phosphodiesterase 4B (Homo sapiens), sequence (Q07343 whole entry): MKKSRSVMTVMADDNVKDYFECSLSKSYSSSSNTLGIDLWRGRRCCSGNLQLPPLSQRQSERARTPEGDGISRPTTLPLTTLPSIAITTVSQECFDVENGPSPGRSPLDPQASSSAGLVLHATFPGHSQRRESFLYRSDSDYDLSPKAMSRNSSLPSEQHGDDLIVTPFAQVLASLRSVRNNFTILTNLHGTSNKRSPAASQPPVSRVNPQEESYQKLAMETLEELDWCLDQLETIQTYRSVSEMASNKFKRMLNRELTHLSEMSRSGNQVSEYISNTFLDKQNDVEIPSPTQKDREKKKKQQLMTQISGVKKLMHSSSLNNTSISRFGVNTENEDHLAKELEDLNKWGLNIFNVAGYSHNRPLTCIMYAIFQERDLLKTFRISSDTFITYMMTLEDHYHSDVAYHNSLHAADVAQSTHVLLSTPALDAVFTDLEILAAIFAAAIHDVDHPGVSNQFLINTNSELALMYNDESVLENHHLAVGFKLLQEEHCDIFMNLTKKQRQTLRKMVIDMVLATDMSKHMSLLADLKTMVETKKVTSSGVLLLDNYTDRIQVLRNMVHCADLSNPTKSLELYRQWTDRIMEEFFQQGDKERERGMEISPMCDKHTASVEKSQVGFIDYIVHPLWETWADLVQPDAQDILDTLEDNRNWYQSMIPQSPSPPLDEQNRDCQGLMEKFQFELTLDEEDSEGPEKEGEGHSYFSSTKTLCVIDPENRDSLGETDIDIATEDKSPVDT

CCC1(c2ccccc2)C(=O)NC(=O)NC1=O [PHENOBARBITAL]
Activity [1]: Toxic | Activity [2]: Toxic | Activity [3]: Toxic | Activity [4]: Toxic | Activity [5]: Toxic | Activity [6]: Toxic | Activity [7]: Toxic | Activity [8]: Toxic | Activity [9]: Toxic | Activity [10]: Toxic | Activity [11]: Toxic | Activity [12]: Toxic

CCOC(=O)c1c(-n2c(-c3ccccc3)cc3nccnc32)sc2c1CCC2
Activity [13]: Toxic | Activity [14]: Non-toxic | Activity [15]: Non-toxic | inhibition [16]: 62% | selectivity ratio [17]: 0.577 | Activity [18]: Toxic | Activity [19]: Non-toxic | Activity [20]: Toxic | Activity [21]: Non-toxic | Activity [22]: Toxic | Activity [23]: Active | Activity [24]: Non-toxic | survival at 120 h, 3 µM [25]: 50% | Activity [26]: Toxic | Activity [27]: Non-toxic | Activity [28]: Toxic | Activity [29]: Non-toxic | Activity [30]: Toxic | Activity [31]: Non-toxic | NOAEL [32]: 1 µM | LD [33]: 10 µM | MTC [33]: 1 µM | NOAEL [33]: < 1 µM | EC50 [34]: 1.73 µM | Activity [35]: Toxic | Activity [36]: Non-toxic | Activity [37]: Toxic | Activity [38]: Active | Activity [39]: Toxic | Activity [40]: Non-toxic
